# Experiments:
# [1] = tested on: LS411N-5FU-R and SW620-5FU-R cells; experiment: Sensitization to FasL-induced apoptosis; format: cell-based, human; details: sublethal doses plus FasL, 24h
# SW620 and SW480 cells = experiment: ChIP analysis of the FAS promoter region; format: cell-based, human; details: 2 days
# In short: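 Cells (SW620 given 50 nM test compound for H3K9me3 and RNA Pol II; SW480 and SW620 for H3K9ac) treated 2 days. ChIP followed the kit manufacturer's protocol with anti-H3K9me3, anti-H3K9ac or anti-RNA Pol II, and IgG as the negative control. The FAS promoter ChIP 1 region was read by semi-quantitative PCR and by real-time PCR, against 2 ng genomic DNA set at 1.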
# DNMT1 = DNMT1 (Homo sapiens, UniProt P26358); experiment: DNMT enzymatic activity in vitro; format: biochemical; details: recombinant DNMT1; 10-dose, 3-fold serial dilutions starting at 10 μM
# In short: (§1)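 Recombinant human enzyme with ³H-S-adenosylmethionine as substrate. Test compound was run at 10 doses, 3-fold serial dilution from 10 μM. […] Activity was plotted against concentration and IC50 fitted by curve regression. Three independent assays used three compound lots.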
# LS411N and SW620 cells [2] = experiment: Global H3K9 methylation by Western blot of histone acidic extracts; format: cell-based, human; details: 2 days
# In short: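 Cells were exposed to test compound at several concentrations for 2 days. Lysis buffer was 20 mM Tris-HCl pH 8, 150 mM NaCl, 5 mM EDTA, 0.5% NP-40 with protease inhibitors, for 30 min. After centrifugation the pellet went into 0.1M HCl on ice for 30 min. The acid extract was neutralised with Tris-HCl pH 9.0, blotted for H3K9me2/H3K9me3, and reprobed for total H3 as normaliser.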
# [3] = tested on: SW620-5FU-R and LS411N-5FU-R cells; experiment: Cell surface DR4 and DR5 expression by flow cytometry; format: cell-based, human; details: 2 days
# In short: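 Cells were plated at 1×10^5 per well and exposed to 0, 20 or 50 nM test compound. They were then stained with anti-DR4 (TRAIL-R1) or anti-DR5 (TRAIL-R2) antibodies and analysed by flow cytometry.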
# DNMT3b = DNMT3b (Homo sapiens, UniProt Q9UBC3); experiment: DNMT enzymatic activity in vitro; format: biochemical; details: recombinant DNMT3b; 10-dose, 3-fold serial dilutions starting at 10 μM
# In short: as §1
# DNMT3a = DNMT3a (Homo sapiens, UniProt Q9Y6K1); experiment: DNMT enzymatic activity in vitro; format: biochemical; details: recombinant DNMT3a; 10-dose, 3-fold serial dilutions starting at 10 μM
# In short: as §1
# [4] = Mouse serum liver enzyme profiles; format: in vivo; details: at the efficacious dose (1 mg/kg i.v.); preliminary assays
# [5] = tested on: LS411N-5FU-R and SW620-5FU-R cells; experiment: Fas expression; format: cell-based, human; details: 20 nM, 2 days
# In short: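 Cells were cultured with or without 20 nM test compound for 2 days. Surface Fas was measured by flow cytometry with a Fas-specific mAb against an IgG isotype control, quantified as MFI (mean, SD). Fas mRNA in SW620-5FU-R was measured by real-time RT-PCR.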
# LS411N and SW620 cells [6] = experiment: BNIP3 promoter DNA methylation by methylation specific-PCR; format: cell-based, human; details: 3 days
# In short: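 Cells were exposed to test compound at several concentrations for 3 days. Methylation status of the BNIP3 promoter CpG island was then assessed by methylation-specific PCR, with separate primers for the unmethylated and methylated forms.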
# [7] = tested on: metastatic human CRC cells; experiment: Cell growth / viability; format: cell-based
# [8] = tested on: LS411N-5FU-R and SW620-5FU-R cells; experiment: Sensitization to Drozitumab-induced apoptosis; format: cell-based, human; details: verticillin A 20 nM, Drozitumab 500 ng/ml, 24h
# In short: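 Cells were given test compound (20 nM), drozitumab (500 ng/ml) or both for 24 h. Floating and adherent cells were pooled and stained with Annexin V and PI, then read by flow cytometry. % apoptotic death = % Annexin V⁺PI⁺ of treated minus untreated control (mean, SD).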
# Sequence of DNMT3a (Q9Y6K1 whole entry, looked up, species assumed): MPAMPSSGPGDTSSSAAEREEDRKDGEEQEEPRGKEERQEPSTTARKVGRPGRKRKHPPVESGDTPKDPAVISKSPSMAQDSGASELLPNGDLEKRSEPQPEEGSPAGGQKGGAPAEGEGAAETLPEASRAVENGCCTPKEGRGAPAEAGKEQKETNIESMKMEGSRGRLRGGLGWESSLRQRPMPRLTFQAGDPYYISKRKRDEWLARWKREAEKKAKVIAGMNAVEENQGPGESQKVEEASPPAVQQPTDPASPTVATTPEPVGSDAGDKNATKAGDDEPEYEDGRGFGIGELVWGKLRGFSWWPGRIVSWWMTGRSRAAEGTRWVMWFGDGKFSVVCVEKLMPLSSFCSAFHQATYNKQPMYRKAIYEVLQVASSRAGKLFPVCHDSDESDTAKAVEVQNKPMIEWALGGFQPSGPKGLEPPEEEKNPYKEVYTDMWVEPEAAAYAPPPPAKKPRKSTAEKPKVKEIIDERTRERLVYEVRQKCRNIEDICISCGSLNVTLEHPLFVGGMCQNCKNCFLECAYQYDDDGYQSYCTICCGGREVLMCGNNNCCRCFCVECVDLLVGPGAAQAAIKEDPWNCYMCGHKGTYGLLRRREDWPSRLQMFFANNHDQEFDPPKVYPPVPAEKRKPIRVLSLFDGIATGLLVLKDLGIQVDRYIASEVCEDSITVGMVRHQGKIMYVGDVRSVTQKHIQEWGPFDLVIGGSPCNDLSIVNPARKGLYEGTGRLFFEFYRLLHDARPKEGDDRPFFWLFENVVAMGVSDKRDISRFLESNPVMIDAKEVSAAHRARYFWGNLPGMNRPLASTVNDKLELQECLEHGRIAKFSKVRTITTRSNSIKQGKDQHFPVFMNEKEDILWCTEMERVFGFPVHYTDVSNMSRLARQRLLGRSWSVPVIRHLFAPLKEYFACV
# Sequence of DNMT1 (P26358 whole entry, species assumed): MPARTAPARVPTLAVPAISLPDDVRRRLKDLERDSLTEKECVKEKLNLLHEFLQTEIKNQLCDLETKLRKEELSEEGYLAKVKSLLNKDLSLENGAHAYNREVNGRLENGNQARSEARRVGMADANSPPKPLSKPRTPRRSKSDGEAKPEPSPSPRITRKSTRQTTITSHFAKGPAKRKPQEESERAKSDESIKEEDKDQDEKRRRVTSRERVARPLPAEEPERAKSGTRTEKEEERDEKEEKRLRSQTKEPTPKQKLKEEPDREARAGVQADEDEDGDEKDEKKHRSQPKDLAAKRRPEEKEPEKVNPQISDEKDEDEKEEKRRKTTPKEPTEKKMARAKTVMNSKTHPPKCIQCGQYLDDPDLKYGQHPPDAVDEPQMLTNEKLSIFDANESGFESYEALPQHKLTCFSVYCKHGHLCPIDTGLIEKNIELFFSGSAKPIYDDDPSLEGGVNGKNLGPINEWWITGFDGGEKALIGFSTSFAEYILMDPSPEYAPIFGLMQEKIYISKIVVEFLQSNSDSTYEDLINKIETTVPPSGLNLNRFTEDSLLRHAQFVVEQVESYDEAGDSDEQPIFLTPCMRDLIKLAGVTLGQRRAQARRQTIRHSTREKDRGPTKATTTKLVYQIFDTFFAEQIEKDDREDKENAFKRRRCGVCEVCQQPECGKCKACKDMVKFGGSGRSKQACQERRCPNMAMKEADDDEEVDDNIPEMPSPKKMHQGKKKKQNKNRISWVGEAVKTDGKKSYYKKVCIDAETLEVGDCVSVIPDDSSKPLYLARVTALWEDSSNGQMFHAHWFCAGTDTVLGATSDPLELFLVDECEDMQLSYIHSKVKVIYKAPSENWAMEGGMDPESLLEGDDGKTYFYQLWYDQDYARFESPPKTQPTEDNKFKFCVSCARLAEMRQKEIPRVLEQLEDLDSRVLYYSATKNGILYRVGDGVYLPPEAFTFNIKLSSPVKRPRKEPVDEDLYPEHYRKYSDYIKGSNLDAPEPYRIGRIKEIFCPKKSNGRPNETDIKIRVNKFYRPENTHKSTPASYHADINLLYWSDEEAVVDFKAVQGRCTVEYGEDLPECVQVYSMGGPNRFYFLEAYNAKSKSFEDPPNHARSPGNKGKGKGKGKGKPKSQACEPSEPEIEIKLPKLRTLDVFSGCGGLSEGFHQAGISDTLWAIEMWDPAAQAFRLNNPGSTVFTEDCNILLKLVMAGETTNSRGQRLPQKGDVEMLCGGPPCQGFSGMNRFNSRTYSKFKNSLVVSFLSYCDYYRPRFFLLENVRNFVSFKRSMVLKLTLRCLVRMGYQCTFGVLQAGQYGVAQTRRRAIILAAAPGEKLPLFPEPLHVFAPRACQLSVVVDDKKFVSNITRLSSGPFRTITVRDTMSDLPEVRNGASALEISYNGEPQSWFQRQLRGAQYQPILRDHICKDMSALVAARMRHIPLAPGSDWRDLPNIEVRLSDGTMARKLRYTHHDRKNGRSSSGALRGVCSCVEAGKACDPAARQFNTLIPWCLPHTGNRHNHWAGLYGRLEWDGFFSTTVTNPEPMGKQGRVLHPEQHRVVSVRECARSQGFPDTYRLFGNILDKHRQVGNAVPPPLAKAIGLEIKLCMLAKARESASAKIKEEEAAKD
Structure (SMILES),sensitization of tumor cells to FasL-induced apoptosis [1],H3K9ac level in the FAS promoter region (SW620 and SW480 cells; SW480 cells),"H3K9me3 level in the FAS promoter region (SW620 and SW480 cells; SW620 cells, 50 nM)","RNA Pol II level in the FAS promoter region (SW620 and SW480 cells; SW620 cells, 50 nM)","H3K9ac level in the FAS promoter region (SW620 and SW480 cells; SW620 cells, increase)",effect on DNMT1 enzymatic activity (DNMT1),H3K9me2 and H3K9me3 levels (LS411N and SW620 cells [2]),DR4 expression [3],DR5 expression level [3],effect on DNMT3b enzymatic activity (DNMT3b),effect on DNMT3a enzymatic activity (DNMT3a),liver toxicity [4],"cell surface Fas receptor level ([5]; LS411N-5FU-R and SW620-5FU-R cells, flow cytometry)","Fas mRNA level ([5]; SW620-5FU-R cells, real time RT-PCR)",DNA demethylation of the BNIP3 promoter region (LS411N and SW620 cells [6]),sensitivity of 5-FU-resistant human CRC cells to verticillin A ([7]; 5-FU-resistant cells versus parent cell lines (Fig. S2B)),dose effective in suppression of metastatic human CRC cell growth ([7]; relatively high dose) [nM],cell sensitivity to Drozitumab [8]
O=C(CCCCCCC(=O)Nc1ccccc1)NO [vorinostat],to a small degree,,,,,,,,,,,,,,,,,
Nc1ncn([C@H]2C[C@H](O)[C@@H](CO)O2)c(=O)n1 [decitabine],to a small degree,,,,,,,,,,,,,,,,,
"CN1C(=O)[C@]23SS[C@@]1(C)C(=O)N2[C@H]1Nc2ccccc2[C@@]1([C@@]12c4ccccc4N[C@@H]1N1C(=O)[C@@]4(C)SS[C@]1(C(=O)N4C)[C@H]2O)[C@@H]3O [Verticillin A, verticillin A]",significantly greater efficacy than either decitabine or vorinostat,dramatically increased,decreased,did not identify an increase,at a low degree,no inhibitory effect,diminished,did not alter,increased,no inhibitory effect,no inhibitory effect,minimal liver toxicity,significantly increased,significantly increased,did not result in DNA demethylation,as sensitive to verticillin A as the parent cell lines,100,significantly increased

# Reference: article PMC4530033 (Journal of immunology (Baltimore, Md. : 1950), 2015)
